Reference: the RNAGym collection of RNA variant scans (doi:10.1126/science.aae0568)
Fewer inactive variants are shown than the library holds.

B1: tRNA (parent)
chain: GUUCCGUUGGCGUAAUGGUAACGCGUCUCCCUCCUAAGGAGAAGACUGCGGGUUCGAGUCCCGUACGGAACG

Variants of: B1
Assay: yeast fitness relative to wild type (ratio to wild type); higher = fitter; tRNA-Arg(CCU), competitive growth, 37 C, YPD
How it was run: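 A pool of Saccharomyces cerevisiae strains, each with a tRNA-Arg(CCU) gene variant at the native genomic locus, was competed in YPD at 37°C for 24 hours across six parallel replicates. The variants had been chemically synthesised at a 3% per-site mutation rate over 69 sites, and gene amplicons before and after competition were read by 100-nucleotide paired-end sequencing. Darwinian fitness relative to wild type rested on changes in genotype frequencies. Genotypes required ≥ 100 starting reads, and estimates < 0.5 were set to 0.5.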

Variant | yeast fitness
U26G C27G A57C C66U A69U | ≤ 0.5
U2G G12C C49U C66U | ≤ 0.5
G6A A57C A65C A70C | 0.609
G25C G39C G44C C49U C60U G68C | ≤ 0.5
A14C C24U A36G | 0.591
U3C A15U U16G U19A A43C A57U | ≤ 0.5
G12C U16C U28A C60U | ≤ 0.5
C24G G25C U35A G52A | ≤ 0.5
C11U C30A C55G A57C | ≤ 0.5
A20G A37C G68A | 0.515
U35C G63A | 0.614
U16C U32G G56C G68A | ≤ 0.5
C24A A65G | 0.654
U3G | 0.978
C5G C22U U28G | ≤ 0.5
C4A C5A A15G U19C | ≤ 0.5
C30G C62G | 0.551
C11G G18U C22U G39C C49G A57U A69U | ≤ 0.5
G9C C11A A15U C24G C33G G38C A43G C60U G63A | ≤ 0.5
C11G A15C G50C | ≤ 0.5
C4G C24U A40U A42C A45U | ≤ 0.5
G9C C61G G63C | ≤ 0.5
A37C C66A | 0.659
C5U G6A A15U A21G U54G | ≤ 0.5

Variant | yeast fitness
C11A A15C C34A C66A | ≤ 0.5
A14U A57U C60A | ≤ 0.5
C55A C66G | ≤ 0.5
C4A C27U A40U G52C C60G | ≤ 0.5
U16G G25C C46U G50A | 0.581
U16C U32G C34G U53A G63C | ≤ 0.5
A14C C31U | 0.706
C5U A20U C30U | ≤ 0.5
C5G G9C A42G | ≤ 0.5
U13C A15G G39A | 0.593
A15C U16C A43C | ≤ 0.5
A37U G52A | 0.534
C31U U47A G51U C62U | ≤ 0.5
U2C U7A C22A A36U A45U C60U C62U C66U | 0.541
G17A C33G A36G G63A | ≤ 0.5
G18A C60A G67A | ≤ 0.5
A40G A42G U59C | 0.618
U8C C27U C31A C55A G56A | 0.579
U13A C22G U59G A65U | ≤ 0.5
U2C A15U U16A | 0.62
G9C A15C C29A G58A C61G A70U | ≤ 0.5
G12A C61G C62A A70G | ≤ 0.5
C5U U8A | 0.632
A37G G51C A70U | ≤ 0.5

Variant | yeast fitness
U7C G18C U59G | ≤ 0.5
G48A G63A | 0.887
U8A C29G A40G G63A | ≤ 0.5
U2C A65C | 0.86
U13A C27G U59C | ≤ 0.5
U19A G41A A42G G58U G63C | ≤ 0.5
U7C U19A C62A G67C | ≤ 0.5
U32A A40U | 0.774
C55G C66G | 0.768
G6A A57G | 0.929
U2G C29G G44C C49G A57U | ≤ 0.5
G18C U28A A42U | ≤ 0.5
A69U A70G | 0.871
C29U C34A G51A | 0.664
G18A C31G G41A G52C C60U C62G C66G | ≤ 0.5
G41C G44C C55A | 0.563
A15U U64A | 0.709
U35C A45G | 0.773
U8G G41C | 0.657
A21C G25C U26G C62A | ≤ 0.5
C11G A15G C22A U26A A40U C62A | 0.638
U13G A45U C55G | ≤ 0.5
U7C G41A A42C G50C G52A A70G | ≤ 0.5
G38C G68A | 0.62

Variant | yeast fitness
U8G C22U C62A | 0.559
G9A U13G A36G U59A | 0.68
G6A A40U C46A | 0.657
G6A C33U | 0.649
A37G U59G | 0.75
U26C A36G A45G | ≤ 0.5
C11G U59A | 0.641
U32G G41C | 0.597
A40C A69G | 0.985
C55G A70C | 0.566
A21U G25A C62A | ≤ 0.5
U8A C31G A42C C55U G68A | ≤ 0.5
C30G A45G G56A | 0.526
C31U A57C C66U | 0.663
U13C C61U | 0.928
C29A G48A C66U | ≤ 0.5
C22G A42U G63C | ≤ 0.5
U8A C29G A40G | 0.639
C5U A15U G25A C29U C31U C34U | ≤ 0.5
U26A G67A | 0.905
G18U U32C A45G A57G | ≤ 0.5
C11U C22U U54C | 0.639
C5U A20C C27U G39A G56A G58C | ≤ 0.5
G18A G48A A57C U59C | ≤ 0.5

Variant | yeast fitness
C5A G18C U19A C27A C33A C61G A70G | ≤ 0.5
C34U U35C A40C | ≤ 0.5
A15C U16C A36U A65C | ≤ 0.5
C46G C49A G68C A69G | ≤ 0.5
G63C G67C A70C | 0.778
U13A C22A C29A G41C G50C | ≤ 0.5
C11U C29G C33U G39U C60U A65U A69U | ≤ 0.5
U13A G50C U59A | 0.594
U2C C11A C22G G41A A43C G51C C66U G67U | 0.584
C22U U28C C49A | ≤ 0.5
U26A U53A A65G | ≤ 0.5
G6A C31G C34U C46U G56A | ≤ 0.5
C24A G44A U54C G56C | ≤ 0.5
C4U A14G A15G C22U C46U A70U | ≤ 0.5
A37C A69C | 0.865
U2C C11G C22G | ≤ 0.5
A21G C33G A40G | 0.562
C11A G12C G63A | ≤ 0.5
C4A C11U | 0.781
C30G A57U C60G | ≤ 0.5
C4G G23C C66A | ≤ 0.5
A36C A40G C46U | 0.569
A15U C27G | 0.531
U16A A43C | 0.906

Variant | yeast fitness
U8A A15U C27G A36G A70C | ≤ 0.5
A43G U47C | 1.04
C4U C22G U59C | 0.712
U7G C49U | 0.957
G23C C24G C33G A40U A70G | ≤ 0.5
U13C C27G A40U C66U | 0.538
C11G A21G C34A | ≤ 0.5
C27G A43U | 0.604
C5A A37C C49A G68U | ≤ 0.5
C5U U19C A43U | 1.09
A21C A42U G52A C60A A69G | ≤ 0.5
U19A G52C | 0.656
C5U C11G A15U G56C C61G | ≤ 0.5
U26C A40G | 1.03
G12C C24G G51C C62A U64G | 0.59
A21U C55G C60A C61G C66G | ≤ 0.5
U35C C66U | 0.781
U26A A57C | 0.64
U3C C5G C34A A37U G44A G51A C55A | ≤ 0.5
A20U G51C A65G | ≤ 0.5
C4A G17A G41A A69U | ≤ 0.5
U3C A14G C24A G44A A65C | ≤ 0.5
U2A G9A G23A C29G | ≤ 0.5
C5A C49A G68C | 0.536

Variant | yeast fitness
C30U C49A | 0.547
G6A A20U C46A C55G | ≤ 0.5
U35C A43C | 0.927
A20G C30U A45G | 0.524
C22U A42U G51C | 0.647
C11U G44A C62U | 0.762
U7C U19C U26C C34U G52A U59A G63C | ≤ 0.5
U2G C4A U16C C61G | 0.571
G10C C29U C31U A65U | ≤ 0.5
U7C A36G | 0.888
C4G C30U C55U | ≤ 0.5
C4U U35C A70U | 0.711
G17A U19A C30U G67A | ≤ 0.5
C27U A36G G56C | ≤ 0.5
G6A C24U C61G G68U | ≤ 0.5
U16A A70U | 1.03
C24G C49G A70U | ≤ 0.5
G17A C29U | 0.832
C24A U26A C55A | ≤ 0.5
C5G G23C C33U G39A A43C | ≤ 0.5
A20U C34U G58C | ≤ 0.5
C27U G38A | 0.773
U2C G6C C11G A15C G25C C27G C30G G38C | ≤ 0.5
